From PubChem BioAssay
Shown are actives, neighbours in structure and some others; about 3.1% of the full set was active somewhere.
ADAM17 inh = inhibitors of human ADAM17. recombinant ADAM17, EDANS/DABCYL FRET peptide cleavage. inhibition, % at 6.95 µM. 370,000 compounds, 0.83% hits;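 active = inhibition above the mean of compounds lying between control limits plus 3 SD, set per campaign, cut at about 8.5% in these data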
Target sequence (P78536 215-824 limits assumed): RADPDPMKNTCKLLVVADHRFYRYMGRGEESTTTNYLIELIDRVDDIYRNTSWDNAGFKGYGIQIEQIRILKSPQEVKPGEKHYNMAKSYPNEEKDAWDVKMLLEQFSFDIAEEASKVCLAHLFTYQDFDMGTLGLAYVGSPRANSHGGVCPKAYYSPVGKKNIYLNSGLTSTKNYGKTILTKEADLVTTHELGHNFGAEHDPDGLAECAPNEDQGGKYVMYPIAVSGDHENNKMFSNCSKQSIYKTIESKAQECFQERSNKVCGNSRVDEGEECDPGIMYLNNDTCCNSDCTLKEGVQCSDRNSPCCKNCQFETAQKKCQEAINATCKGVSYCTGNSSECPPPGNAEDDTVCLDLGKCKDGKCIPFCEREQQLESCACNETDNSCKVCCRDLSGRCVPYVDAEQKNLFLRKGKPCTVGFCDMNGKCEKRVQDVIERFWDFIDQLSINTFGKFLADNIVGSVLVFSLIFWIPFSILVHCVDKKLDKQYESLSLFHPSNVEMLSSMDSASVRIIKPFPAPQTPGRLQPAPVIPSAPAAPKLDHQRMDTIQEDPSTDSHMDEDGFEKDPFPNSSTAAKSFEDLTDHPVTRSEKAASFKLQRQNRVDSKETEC
V-ATPase pH = yeast V-ATPase proton transport regulation by pHLuorin. S. cerevisiae, pHLuorin cytosolic pH fluorescence. response, % at 10 µM. 350,000 compounds, 0.37% hits. AID 504577; in the data active = response mostly above about 7.3%, no sharp cut-off; inactive = mostly below about 5.4%; also: actives read high
MPTP block = blocks calcium-induced mitochondrial swelling | isolated mouse mitochondria, Ca2+ swelling absorbance, 30 min | inhibition, % at 10 µM | 360,000 compounds, 1.4% hits;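 active = inhibition of 50% or more, scaled per plate between neutral and stimulator controls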
ADAM10 inh = ADAM10 inhibition, QFRET primary screen; inhibition, % at 7 µM; recombinant ADAM10, EDANS/DABCYL FRET peptide cleavage, 3 h; O14672; AID 720582; 370,000 compounds, 0.62% hits;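 active = inhibition above a per-campaign cutoff equal to the mean of compounds falling between control-based bounds plus 3 SD, cut at about 20% in these data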
Hep lipid drop = hepatic lipid droplet formation modulation | 240,000 compounds, 0.4% hits | AML12 mouse hepatocytes, oleate lipid droplets, BODIPY imaging | inhibition, % at 6.5 µM;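 active = lipid droplet intensity inhibited by at least 50%, with more than 500 cells counted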
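Assay system: AML12 hepatocytes (mouse); Probe or stimulus: oleic acid at 100 µM to induce lipid droplet formation; Dosing: compound at 6.5 µM only; Schedule: compound with oleate, overnight; Detection: fluorescence imaging, 20x objective, two fields per well; Measure: % inhibition of lipid droplet signal.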
aDG glyco act = increases alpha dystroglycan glycosylation. 360,000 compounds, 0.22% hits. activation, % at 10 µM. Pro5-aDG cells, alpha-DG glycosylation AlphaScreen (IIH6); 0% Pro5, 100% B10-LARGE cell signal;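 active = activation of at least 8% versus controls, or a plate z-score of at least 8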;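 also: Pro5 are CHO cells carrying HIG-tagged alpha-DG that lacks glycosylation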
ADAM10 confirm = human ADAM10 inhibition, confirmation; 2,100 compounds, 1% hits; AID 743208; inhibition, % at 6.95 µM; ADAM10 QFRET peptide cleavage, EDANS fluorescence; shares compounds with ADAM10 inh;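 active = inhibition above about 20% chosen separately for each screening run, limit read from the data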
ADAM17 ctr = counter-screen for ADAM10 exosite inhibitors: inhibitors of human ADAM17 | shares compounds with ADAM10 inh | ADAM17 QFRET peptide cleavage, EDANS fluorescence | inhibition, % at 6.95 µM | 2,100 compounds, 0.5% hits | AID 743214;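 active = mean triplicate inhibition above the solvent-only control wells' mean plus 3 SD, cut at about 12% in these data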
Of the large screens only hits and unclear results are named; the others gave an inactive call (follow-up assays come after a bar, where shown).

OC(CC1CC12c1ccccc1-c1ncccc12)(c1ccccc1)c1ccccc1 (stereo unspecified)	ADAM10 inh 24 | ADAM10 confirm inactive | ADAM17 ctr inactive
O=S1(=O)c2ccc(Br)cc2OC[C@H](Cc2ccccc2)N1Cc1cn(Cc2ccc(F)cc2)nn1	none (no result: V-ATPase pH, MPTP block, Hep lipid drop, aDG glyco act)
COc1ccc(CNC2CCC23CCCCC3)cc1OC (stereo unspecified)	none (no result: V-ATPase pH, MPTP block, Hep lipid drop, aDG glyco act)
CC(C)C[C@H](NC(=O)c1[nH]cnc1C(=O)N[C@@H](C)C(=O)OC(C)(C)C)C(=O)OCc1ccccc1	ADAM17 inh 12, ADAM10 inh 21 | ADAM10 confirm inactive | ADAM17 ctr inactive
CCCSc1ncc(Cl)c(C(=O)Nc2ccc(S(=O)(=O)N3CC(C)OC(C)C3)cc2)n1 (stereo unspecified)	ADAM10 inh 20 | ADAM10 confirm inactive | ADAM17 ctr inactive
COc1ccc(S(=O)(=O)N2CCOCC2)cc1C(=O)Nc1ccc(N2CCCCCC2)cc1	ADAM10 inh 20 (no result: Hep lipid drop) | ADAM10 confirm inactive | ADAM17 ctr inactive
COCCCN1C(=O)[C@H](CC(=O)N2CCOCC2)[C@]2(C(=O)OC)CCCCC=C12	none (no result: V-ATPase pH, MPTP block, Hep lipid drop, aDG glyco act)
CC1Cc2ccccc2N1C(=O)c1ccc(N2CCCC2)c([N+](=O)[O-])c1 (stereo unspecified)	ADAM10 inh 24 | ADAM10 confirm inactive | ADAM17 ctr inactive
COc1ccc(-c2c(Cc3ccccc3)nc(NC(=O)c3ccccc3)n2Cc2ccc(OC)cc2OC)cc1	none (no result: V-ATPase pH, MPTP block, Hep lipid drop, aDG glyco act)
Nc1[nH]c(C(=O)c2ccccc2)c(-c2ccc(Cl)cc2Cl)c1C(=O)c1cccs1	none (no result: V-ATPase pH, MPTP block, Hep lipid drop, aDG glyco act)
Cc1ccc(NC(=O)C2CCCN2S(=O)(=O)c2cccnc2)c(C)c1 (stereo unspecified)	none (no result: V-ATPase pH, MPTP block, Hep lipid drop, aDG glyco act)
Cc1occc1-c1nnc(SCC(=O)N[C@@H]2CCc3ccccc32)n1-c1ccccc1	none (no result: V-ATPase pH, MPTP block, Hep lipid drop, aDG glyco act)
CC(C)C[C@H](NC(=O)c1[nH]cnc1C(=O)Nc1ccc(CNC(=O)OC(C)(C)C)cc1)C(=O)OC(C)(C)C	ADAM17 inh 9.1, ADAM10 inh 25 | ADAM10 confirm 25 | ADAM17 ctr inactive
CC1(C(=O)N2CCC(CC3CC(c4cccc(Br)c4)=NO3)(C(=O)NCC3CCCCC3)CC2)CC1 (stereo unspecified)	ADAM10 inh 25 | ADAM10 confirm inactive | ADAM17 ctr inactive
O=[N+]([O-])c1cc([N+](=O)[O-])c2c(=Nc3ccccc3)n(-c3ccccc3)n(O)c2c1	ADAM10 inh 25 | ADAM10 confirm inactive | ADAM17 ctr inactive
O=C(CC1SC(=Nc2ccccc2)N(Cc2ccccn2)C1=O)Nc1ccc(Br)cc1 (stereo unspecified)	ADAM10 inh 22 | ADAM10 confirm inactive | ADAM17 ctr inactive
CCNC(=S)N/N=C1\C(=O)c2cccc3cccc1c23	none
COc1ccc(NC(=O)CSc2nc(O)cc(=O)n2-c2ccccc2)cc1	none
Cc1ccc(NC(=O)Cc2ccc(OC(F)F)cc2)c(S(=O)(=O)N2CCOCC2)c1	none (no result: V-ATPase pH, MPTP block, Hep lipid drop, aDG glyco act)
CN1CCC(N[C@@H](Cc2ccccc2)C(=O)NCCCc2ccccc2)(C(=O)NCCc2c[nH]c3ccccc23)CC1	none (no result: V-ATPase pH, MPTP block, Hep lipid drop, aDG glyco act)
Cn1c(=O)c(C(=O)NNC(=O)c2ccccc2Br)c(O)c2ccccc21	ADAM10 inh 20 | ADAM10 confirm inactive | ADAM17 ctr inactive
COc1cccc(NC(=O)CNC(=O)[C@@H]2Cc3ccccc3CN2C(=O)OC(C)(C)C)c1	none
COc1ccc(NC(=O)CN2C(=O)C(c3ccccc3)=NC23CCCCCC3)cc1	ADAM10 inh 27 | ADAM10 confirm inactive | ADAM17 ctr inactive
CCOC(=O)[C@]12CCCC3=C1N(CCC3)C(=O)[C@@H](CC(=O)NCc1ccc(OC)c(OC)c1)C2	none (no result: V-ATPase pH, MPTP block, Hep lipid drop, aDG glyco act)
COCCCN(C(=O)c1cc2c(s1)CCCCC2)c1c(N)n(Cc2ccccc2)c(=O)[nH]c1=O	ADAM10 inh 20 (no result: Hep lipid drop) | ADAM10 confirm inactive | ADAM17 ctr inactive
Cc1ccc(Nc2c([N+](=O)[O-])cc(C(=O)N3CC(=O)Nc4ccccc43)cc2[N+](=O)[O-])c(C)c1	ADAM10 inh 20 (no result: Hep lipid drop) | ADAM10 confirm inactive | ADAM17 ctr inactive
O=C(CSc1nnc(-c2ccncc2)n1Cc1ccco1)Nc1nccs1	none
Cc1ccc(-c2cccc3[nH]cc(C)c23)s1	none (no result: V-ATPase pH, MPTP block, Hep lipid drop, aDG glyco act)
COc1ccc(S(=O)(=O)Nc2cc3c4c(oc3c3ccccc23)CCCC4=O)cc1	none
C=CCC[C@@H](Cc1ccc(F)cc1)C(=O)OC[C@@H](NC(=O)[C@@H](CC=C)CC(=O)N[C@@H](CO)Cc1ccccc1)C(C)(C)C	ADAM10 inh 21 (no result: Hep lipid drop) | ADAM10 confirm inactive | ADAM17 ctr inactive
CC(=O)N[C@@H](C)CCc1ccc(Oc2ccc(OC(C)C)nc2)cc1	none (no result: V-ATPase pH, MPTP block, Hep lipid drop, aDG glyco act)
O=C(COc1ccc(S(=O)(=O)Nc2ccccc2)cc1)NCc1ccccn1	ADAM10 inh 74 | ADAM10 confirm inactive | ADAM17 ctr inactive
N=c1c2c(-c3ccccc3)c(-c3ccccc3)n(Cc3ccco3)c2ncn1CCCn1ccnc1	none
NC(=O)C1CCN(C(=O)CN(c2cccc(C(F)(F)F)c2)S(=O)(=O)c2ccccc2)CC1	none (no result: Hep lipid drop)
CSc1ccc(Cn2c(C)c(C(=O)NCc3ccc(Cl)c(Cl)c3)sc2=O)cc1	ADAM10 inh 21 (no result: V-ATPase pH, Hep lipid drop) | ADAM10 confirm inactive | ADAM17 ctr inactive
CN1C2=N[C@@H](c3cccc(C(F)(F)F)c3)CC(=O)N2/C(=C\c2ccccc2)[C@H]1c1ccccc1	none (no result: V-ATPase pH, MPTP block, Hep lipid drop, aDG glyco act)
COc1cc(NC(=O)C(OC(=O)CNC(=O)c2ccccc2)c2ccccc2)cc(C(F)(F)F)c1 (stereo unspecified)	ADAM17 inh 15, ADAM10 inh 29 (no result: V-ATPase pH, MPTP block, Hep lipid drop, aDG glyco act) | ADAM10 confirm inactive | ADAM17 ctr inactive
Cc1nc(C#N)c(N/N=C/c2cccc(Cl)c2)o1	none (no result: Hep lipid drop)
COc1ccc(Nc2nc(N)c([N+](=O)[O-])c(NC3CCCCC3)n2)cc1	ADAM10 inh 31 | ADAM10 confirm inactive | ADAM17 ctr inactive
Cc1ccc(C(=O)NCCSC2CCCCC2)cc1S(=O)(=O)Nc1ccccc1	ADAM10 inh 24 (no result: Hep lipid drop) | ADAM10 confirm inactive | ADAM17 ctr inactive
O=C(CNC(=O)c1ccccc1)NCCCSc1ccccc1	none (no result: Hep lipid drop)
COC(=O)[C@]12C[C@H](CC(=O)NCCC(C)C)C(=O)N(Cc3ccco3)C1=C[C@H](COCc1ccccc1)O[C@@H]2C	ADAM10 inh 53 (no result: V-ATPase pH, MPTP block, Hep lipid drop, aDG glyco act) | ADAM10 confirm inactive | ADAM17 ctr inactive
O=C(Nc1c(-c2ccc(F)cc2)nc2ncccn12)c1ccc(F)cc1	none (no result: V-ATPase pH, MPTP block, Hep lipid drop, aDG glyco act)
O=C(Nc1ccc(N2C(=O)CC3(CCCCC3)C2=O)c(Cl)c1)c1ccccn1	none (no result: V-ATPase pH, MPTP block, Hep lipid drop, aDG glyco act)
CC(C)(C)OC(=O)[C@H](Cc1ccccc1)NC(=O)c1nc[nH]c1C(=O)N1CCN(c2ccccc2)CC1	ADAM10 inh 22 | ADAM10 confirm inactive | ADAM17 ctr inactive
